# In ChEMBL document CHEMBL1141070, “Synthesis and biological activity of flurbiprofen analogues as selective inhibitors of beta-amyloid(1)(-)(42) secretion” (J Med Chem, 2005):
# Key:
# [1] = biological target: T1, Amyloid-beta precursor protein (Homo sapiens, UniProt P05067); conditions: at 100 µM
# Target sequence in this assay (P05067 whole entry): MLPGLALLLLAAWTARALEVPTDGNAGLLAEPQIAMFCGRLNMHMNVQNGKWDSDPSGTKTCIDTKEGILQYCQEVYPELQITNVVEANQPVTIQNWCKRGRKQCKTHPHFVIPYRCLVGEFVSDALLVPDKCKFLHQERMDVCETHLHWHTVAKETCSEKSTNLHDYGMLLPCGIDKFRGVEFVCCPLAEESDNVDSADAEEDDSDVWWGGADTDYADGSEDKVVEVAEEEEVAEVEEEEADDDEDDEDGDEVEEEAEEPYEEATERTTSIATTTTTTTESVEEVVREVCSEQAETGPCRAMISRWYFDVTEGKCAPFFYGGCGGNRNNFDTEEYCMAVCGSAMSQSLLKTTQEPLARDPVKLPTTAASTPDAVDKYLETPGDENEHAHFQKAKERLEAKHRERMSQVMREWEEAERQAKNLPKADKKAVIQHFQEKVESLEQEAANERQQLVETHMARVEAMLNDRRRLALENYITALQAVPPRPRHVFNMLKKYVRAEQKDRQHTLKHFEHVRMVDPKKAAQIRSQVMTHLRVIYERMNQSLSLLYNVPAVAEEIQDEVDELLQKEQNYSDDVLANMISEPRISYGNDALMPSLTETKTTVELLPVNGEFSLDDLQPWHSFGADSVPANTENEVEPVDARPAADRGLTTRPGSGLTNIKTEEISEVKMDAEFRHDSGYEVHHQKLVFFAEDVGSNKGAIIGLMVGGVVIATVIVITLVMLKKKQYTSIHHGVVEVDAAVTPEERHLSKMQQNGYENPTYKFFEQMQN
# [2] = biological target: T2, Prostaglandin G/H synthase 1 (Rattus norvegicus) (UniProt Q63921); test: Percent inhibition against cyclooxygenase-1 at 100 uM in rat blood
# T2 sequence (whole entry): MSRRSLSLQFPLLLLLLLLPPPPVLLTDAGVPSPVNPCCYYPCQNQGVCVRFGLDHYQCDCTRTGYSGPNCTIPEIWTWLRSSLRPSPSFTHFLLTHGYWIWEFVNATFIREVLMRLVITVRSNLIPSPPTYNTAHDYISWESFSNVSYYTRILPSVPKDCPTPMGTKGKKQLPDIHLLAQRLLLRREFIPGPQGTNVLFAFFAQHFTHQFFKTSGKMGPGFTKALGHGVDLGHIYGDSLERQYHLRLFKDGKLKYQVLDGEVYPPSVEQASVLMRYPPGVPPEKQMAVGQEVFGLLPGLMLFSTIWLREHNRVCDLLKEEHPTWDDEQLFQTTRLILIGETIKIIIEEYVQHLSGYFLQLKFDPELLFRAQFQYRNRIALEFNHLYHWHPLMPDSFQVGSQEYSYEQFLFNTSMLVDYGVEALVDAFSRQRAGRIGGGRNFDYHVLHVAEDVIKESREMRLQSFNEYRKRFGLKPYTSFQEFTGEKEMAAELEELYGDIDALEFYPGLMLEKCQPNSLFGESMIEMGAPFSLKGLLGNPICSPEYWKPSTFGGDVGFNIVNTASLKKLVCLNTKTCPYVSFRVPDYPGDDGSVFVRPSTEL
# Summary of the method: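 Fresh rat whole blood preincubated 1 h at 37 °C with compound (100 μM) or DMSO (0.3% final). Stimulated 30 min with A23187 calcium ionophore; plasma thromboxane B2 measured by radioimmunoassay.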
# [3] = biological target: T1, Amyloid-beta precursor protein; test: Inhibitory concentration against beta-amyloid-42 (Abeta42) secretion was evaluated in human neuroglioma cells (H4-APP695NL); assay type: functional, cell-based
# Summary of the method: (§1)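 H4-APP695NL human neuroglioma cells (APP695 Swedish K595N/M596L) seeded at 2 × 10^5/well and grown 24 h to confluence. Increasing compound concentrations added overnight; DMSO 1% as vehicle. Supernatant Aβ42 or Aβ40 measured by electrochemiluminescence immunoassay: biotinylated 4G8 plus C-terminus-specific rabbit antibodies, captured on streptavidin beads.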
# Target sequence in this assay (P05067 18-770 limits assumed): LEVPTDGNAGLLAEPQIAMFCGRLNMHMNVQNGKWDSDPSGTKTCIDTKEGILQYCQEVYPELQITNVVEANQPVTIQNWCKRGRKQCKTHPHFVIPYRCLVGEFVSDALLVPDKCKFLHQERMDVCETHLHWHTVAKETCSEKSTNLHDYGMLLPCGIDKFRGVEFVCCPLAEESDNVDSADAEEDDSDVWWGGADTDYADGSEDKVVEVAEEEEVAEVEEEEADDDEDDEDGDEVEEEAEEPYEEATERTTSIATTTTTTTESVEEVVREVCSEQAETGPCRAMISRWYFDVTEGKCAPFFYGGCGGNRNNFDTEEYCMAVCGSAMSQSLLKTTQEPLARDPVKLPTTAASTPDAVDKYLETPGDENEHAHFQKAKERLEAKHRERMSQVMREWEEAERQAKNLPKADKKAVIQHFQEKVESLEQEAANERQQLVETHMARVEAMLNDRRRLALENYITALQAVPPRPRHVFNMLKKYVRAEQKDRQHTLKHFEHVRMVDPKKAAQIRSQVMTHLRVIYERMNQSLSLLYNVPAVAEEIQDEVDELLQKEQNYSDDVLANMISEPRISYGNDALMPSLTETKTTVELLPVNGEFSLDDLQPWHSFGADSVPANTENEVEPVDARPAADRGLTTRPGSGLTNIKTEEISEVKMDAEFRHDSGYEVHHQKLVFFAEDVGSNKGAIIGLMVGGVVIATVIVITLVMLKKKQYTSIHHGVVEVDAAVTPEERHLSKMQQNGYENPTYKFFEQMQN
# CYP2C19 = CYP2C19 (Homo sapiens, UniProt P33261); test: Interaction with human cytochrome P450 isoform 2C19 expressed in baculovirus-insect cells at 100 uM; assay type: ADME
# Summary of the method: (§2)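 Microsomes from baculovirus-insect cells expressing human CYP1A2, 2C9, 2C19, 2D6 or 3A4. Compound serially diluted with an NADPH-regenerating mix (16.3 μM NADP+, 0.83 mM glucose-6-phosphate, 0.83 mM MgCl2, 0.4 U/mL G6PDH). Pre-warmed 10 min at 37 °C, then isoform-specific substrate added in 0.35 M potassium phosphate pH 7.4. Fluorometric read-out; IC50 by nonlinear regression.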
# [4] = Intestinal drug absorption was estimated in vitro using human colon adenocarcinoma (Caco-2) cell monolayers; assay type: ADME
# Summary of the method: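 Caco-2 monolayers on polycarbonate Transwell inserts, 2 h at 37 °C. Apical and basolateral solutions analysed by LC-MS/MS (SRM). Papp = Cb·Vb/(C0·A·t).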
# [5] = biological target: T3, Prostaglandin G/H synthase 1 (Rattus norvegicus, UniProt Q63921); test: Concentration required to inhibit cyclooxygenase-1 in rat blood
# T3 sequence (Q63921 whole entry): T2 sequence (whole entry)
# Summary of the method: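 Fresh rat whole blood was preincubated 1 h at 37 °C with compound (100 μM or a concentration series; DMSO 0.3% final). It was then stimulated 30 min with the Ca²⁺ ionophore A23187. Thromboxane B2 in the plasma was measured by radioimmunoassay.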
# [6] = Concentration ratio in cerebrospinal fluid and plasma; conditions: rat
# CYP3A4 = CYP3A4 (Homo sapiens, UniProt P08684); test: Interaction with human cytochrome P450 isoform 3A4 expressed in baculovirus-insect cells at 100 uM; assay type: ADME
# Summary of the method: as §2
# CYP2C9 = CYP2C9 (Homo sapiens, UniProt P11712); test: Interaction with human cytochrome P450 isoform 2C9 expressed in baculovirus-insect cells at 100 uM; assay type: ADME
# Summary of the method: as §2
# [7] = In vivo steady state metabolic clearance of the compound; conditions: rat
# Cytochrome P450 2D6 = Cytochrome P450 2D6 (Homo sapiens, UniProt P10635); test: Interaction with human cytochrome P450 isoform 2D6 expressed in baculovirus-insect cells; assay type: ADME
# Summary of the method: (§3)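 Supersome microsomes from baculovirus-insect cells expressing human CYP1A2, 2C9, 2C19, 2D6 or 3A4 were used with isoform-specific fluorogenic substrates. Compounds were serially diluted with an NADP⁺/glucose-6-phosphate regenerating system in 0.35 M potassium phosphate, pH 7.4. Plates were prewarmed 10 min at 37 °C, reactions stopped with acetonitrile/Tris, and fluorescence read. IC50 was obtained by nonlinear regression.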
# Cytochrome P450 2C9 = Cytochrome P450 2C9 (Homo sapiens, UniProt P11712); test: Interaction with human cytochrome P450 isoform 2C9 expressed in baculovirus-insect cells; assay type: ADME
# Summary of the method: as §2
# Cytochrome P450 2C19 = Cytochrome P450 2C19 (Homo sapiens, UniProt P33261); test: Interaction with human cytochrome P450 isoform 2C19 expressed in baculovirus-insect cells; assay type: ADME
# Summary of the method: as §2
# [8] = biological target: T1, Amyloid-beta precursor protein; test: (§4) Concentration required to inhibit A beta 40 peptide 100 uM
# Summary of the method: as §1
# Target sequence in this assay (P05067 whole entry): as the sequence (P05067 whole entry) above
# [9] = biological target: T1, Amyloid-beta precursor protein; test: as §4; remark: listed apart in the source
# Target sequence in this assay (P05067 whole entry): as above
# Cytochrome P450 3A4 = Cytochrome P450 3A4 (Homo sapiens, UniProt P08684); test: Interaction with human cytochrome P450 isoform 3A4 expressed in baculovirus-insect cells; assay type: ADME
# Summary of the method: as §3
# [10] = Concentration ratio in cerebrospinal fluid and plasma; below lower limit of quantitation; conditions: rat
# [11] = biological target: T1, Amyloid-beta precursor protein; test: Concentration required to inhibit A beta 40 peptide
# Summary of the method: as §1
# Target sequence in this assay (P05067 whole entry): as above
# [12] = biological target: T1, Amyloid-beta precursor protein; test: Concentration required to inhibit A beta 40 peptide at 100 uM
# Summary of the method: as §1
# Target sequence in this assay (P05067 whole entry): as above
# Cytochrome P450 2C19, sequence (P33261 whole entry, canonical isoform): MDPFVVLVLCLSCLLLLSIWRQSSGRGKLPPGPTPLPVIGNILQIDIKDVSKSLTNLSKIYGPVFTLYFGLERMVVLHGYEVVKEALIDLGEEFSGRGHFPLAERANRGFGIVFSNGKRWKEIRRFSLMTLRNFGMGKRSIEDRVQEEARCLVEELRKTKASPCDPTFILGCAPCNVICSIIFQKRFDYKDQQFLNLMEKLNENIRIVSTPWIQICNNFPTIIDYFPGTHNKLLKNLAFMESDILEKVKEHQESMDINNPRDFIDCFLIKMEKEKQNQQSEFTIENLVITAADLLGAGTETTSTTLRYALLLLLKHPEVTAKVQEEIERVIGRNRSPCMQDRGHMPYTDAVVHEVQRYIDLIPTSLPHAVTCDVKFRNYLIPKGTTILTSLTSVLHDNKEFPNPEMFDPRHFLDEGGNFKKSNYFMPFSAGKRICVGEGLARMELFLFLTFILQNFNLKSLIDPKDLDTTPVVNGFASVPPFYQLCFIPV
# Cytochrome P450 2C9, sequence (P11712 whole entry, canonical isoform): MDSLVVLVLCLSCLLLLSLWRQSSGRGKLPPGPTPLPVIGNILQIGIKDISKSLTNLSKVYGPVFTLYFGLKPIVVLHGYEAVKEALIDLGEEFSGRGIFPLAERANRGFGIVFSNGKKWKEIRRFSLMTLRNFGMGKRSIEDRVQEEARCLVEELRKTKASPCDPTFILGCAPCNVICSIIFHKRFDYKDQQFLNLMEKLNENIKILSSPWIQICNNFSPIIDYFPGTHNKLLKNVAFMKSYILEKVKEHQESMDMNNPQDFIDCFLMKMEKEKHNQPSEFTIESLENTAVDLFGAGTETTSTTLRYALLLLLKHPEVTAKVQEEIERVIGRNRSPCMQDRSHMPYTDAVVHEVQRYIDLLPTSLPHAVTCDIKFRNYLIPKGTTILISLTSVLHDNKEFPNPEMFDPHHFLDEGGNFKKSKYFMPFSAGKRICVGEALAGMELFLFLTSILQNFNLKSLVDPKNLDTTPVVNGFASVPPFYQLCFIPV
# CYP2C19, sequence (P33261 whole entry, canonical isoform): as the sequence (P33261 whole entry, canonical isoform) above
# Cytochrome P450 3A4, sequence (P08684 whole entry, canonical isoform): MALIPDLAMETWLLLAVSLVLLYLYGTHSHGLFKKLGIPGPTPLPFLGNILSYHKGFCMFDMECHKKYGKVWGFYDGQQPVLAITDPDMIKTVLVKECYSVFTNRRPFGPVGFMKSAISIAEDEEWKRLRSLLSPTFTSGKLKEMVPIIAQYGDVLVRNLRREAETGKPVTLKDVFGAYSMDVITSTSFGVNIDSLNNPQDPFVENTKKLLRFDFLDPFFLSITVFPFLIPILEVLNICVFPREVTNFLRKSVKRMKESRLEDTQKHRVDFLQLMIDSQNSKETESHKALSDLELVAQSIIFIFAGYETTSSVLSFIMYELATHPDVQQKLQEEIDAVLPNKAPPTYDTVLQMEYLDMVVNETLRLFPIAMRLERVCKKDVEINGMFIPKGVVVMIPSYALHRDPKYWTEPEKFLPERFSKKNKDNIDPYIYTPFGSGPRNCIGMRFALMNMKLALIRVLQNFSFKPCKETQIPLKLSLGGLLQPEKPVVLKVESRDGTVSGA
# CYP2C9, sequence (P11712 whole entry, canonical isoform): as the sequence (P11712 whole entry, canonical isoform) above
# CYP3A4, sequence (P08684 whole entry, canonical isoform): as the sequence (P08684 whole entry, canonical isoform) above
# Cytochrome P450 2D6, sequence (P10635 whole entry, canonical isoform): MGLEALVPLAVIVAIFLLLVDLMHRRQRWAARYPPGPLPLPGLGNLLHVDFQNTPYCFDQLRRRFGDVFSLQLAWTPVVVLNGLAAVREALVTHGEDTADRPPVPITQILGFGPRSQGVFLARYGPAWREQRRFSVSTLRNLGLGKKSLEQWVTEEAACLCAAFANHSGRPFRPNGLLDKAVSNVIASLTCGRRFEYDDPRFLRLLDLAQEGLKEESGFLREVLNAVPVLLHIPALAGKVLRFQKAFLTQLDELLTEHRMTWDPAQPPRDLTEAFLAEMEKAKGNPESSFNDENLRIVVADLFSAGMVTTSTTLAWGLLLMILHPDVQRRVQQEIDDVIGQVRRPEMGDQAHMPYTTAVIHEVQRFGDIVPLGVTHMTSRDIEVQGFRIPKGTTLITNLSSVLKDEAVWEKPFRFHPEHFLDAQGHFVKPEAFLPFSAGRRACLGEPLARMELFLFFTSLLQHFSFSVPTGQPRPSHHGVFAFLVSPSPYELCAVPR
Compound,inhibition [1],inhibition [2],IC50 [3],Papp [4],Ratio [6],Clearance [7],further results
CC(C(=O)O)c1ccc(-c2ccc(Cl)cc2)c(F)c1 (configuration not stated),55%,,,,,,
CC(C(=O)O)c1ccc(-c2ccc(O)cc2)c(F)c1 (configuration not stated),27%,,,,,,
CC(C(=O)O)c1ccc(-c2ccc(Cl)c(Cl)c2)c(F)c1 (configuration not stated),87%,78%,75 µM,> 5 ×10⁻⁶ cm/s,,,inhibition at 100 µM (CYP2C19): > 50%
C[C@@H](C(=O)O)c1ccc(-c2ccccc2)c(F)c1 [TARENFLURBIL],,,280 µM,,,,IC50 [5]: 44 µM
CC(c1ccc(-c2ccc(C(F)(F)F)cc2)c(F)c1)c1noc(O)n1 (configuration not stated),46%,,,,2.1%,5.3 mL/h,inhibition at 100 µM (CYP3A4): > 50%; inhibition at 100 µM (CYP2C9): > 50%; inhibition at 100 µM (CYP2C19): > 50%
O=C(O)C1(c2ccc(-c3ccc(OC4CCOCC4)cc3)c(F)c2)CC1,28%,,,,1.1%,70.5 mL/h,
O=C(O)C1(c2ccc(-c3ccc(-c4ccc(O)cc4)cc3)c(F)c2)CC1,99%,< 1%,31.6 µM,> 5 ×10⁻⁶ cm/s,,,IC50 (Cytochrome P450 2D6): 21.5 µM; IC50 (Cytochrome P450 2C9): 89 µM; IC50 (Cytochrome P450 2C19): 35 µM; IC50 [8]: 409 µM
CC(C(=O)O)c1ccc(-c2ccc(C(F)(F)F)cc2)c(Cl)c1 (configuration not stated),,,,,,,inhibition [9]: 40%
O=C(O)C1(c2ccc(-c3ccc(-c4ccc(F)cc4)c(F)c3)c(F)c2)CC1,75%,18%,57.9 µM,< 1 ×10⁻⁶ cm/s,1.8%,8.1 mL/h,inhibition [9]: 32%; IC50 (Cytochrome P450 2C9): 7 µM; IC50 (Cytochrome P450 2C19): 46 µM; IC50 (Cytochrome P450 3A4): 38 µM
O=C(O)C1(c2ccc(-c3ccccc3)c(F)c2)CC1,40%,26%,,> 5 ×10⁻⁶ cm/s,2.3%,9.8 mL/h,IC50 (Cytochrome P450 2C9): 83 µM
CC(C(N)=O)c1ccc(-c2cc(Cl)cc(Cl)c2)c(F)c1 (configuration not stated),70%,,64 µM,,19%,193 mL/h,IC50 [8]: 12 µM
O=C(O)C1(c2ccc(-c3ccc(-c4ccc(O)cc4)c(F)c3)c(F)c2)CC1,80%,< 1%,33.6 µM,> 5 ×10⁻⁶ cm/s,,109 mL/h,Ratio [10]: Below LLOQ; IC50 (Cytochrome P450 2C19): 74 µM; IC50 [11]: 111 µM; IC50 (Cytochrome P450 3A4): 58 µM
Cc1ccc(-c2ccc(C(C)C(=O)O)cc2F)cc1 (configuration not stated),44%,,,,,,
COC(=O)C(C)c1ccc(-c2cc(Cl)cc(Cl)c2)c(F)c1 (configuration not stated),,,,,,,inhibition [12]: 45%
CC(C)(C(=O)O)c1ccc(-c2ccc(C(F)(F)F)cc2)c(F)c1,58%,,70.6 µM,,,,
CC(C(=O)NO)c1ccc(-c2ccc(C(F)(F)F)cc2)c(F)c1 (configuration not stated),31%,,,,,,
